From ChEMBL document CHEMBL4680121, “Development of (4-methoxyphenyl)-1H-tetrazol-5-amine regioisomers as a new class of selective antitubercular agents” (Eur J Med Chem, 2020)

Columns and labels:
Assay type in all cases: functional
[1] = system: Mycobacterium tuberculosis; test: Antitubercular activity against INH-resistant Mycobacterium tuberculosis Spec.800 assessed as reduction in bacterial growth incubated for 14 days in presence of 1/2 x MIC rifampicin by MABA method; conditions: Mycobacterium tuberculosis, 800, 336 h; time 14 day
Outline: (§1)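 Checkerboard-type combination in Middlebrook 7H9 with 10% OADC. The test derivative at 1 to 1/32 of its MIC alone was mixed with the reference drug fixed at 1/2 its MIC. 4 ml samples were inoculated with McFarland 1 suspension and incubated 14 days at 37 °C. MIC is the lowest derivative concentration in combination that inhibited growth in liquid medium.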

[2] = system: Mycobacterium tuberculosis; test: Potentiation of rifampcin-induced antimycobacterial activity against INH-resistant Mycobacterium tuberculosis Spec.800 harboring InhA promoter mutation assessed as fold decrease in rifampicin MIC at 1/2X MIC incubated for 14 days in presence of rifampicin by MABA method; conditions: time 14 day
Outline: (§2)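 Combination assay in Middlebrook 7H9 broth with 10% OADC. The reference drug (INH, RMP, SM or EMB) was varied from 1 to 1/32 of its MIC, and the test derivative was fixed at 1/2 its own MIC. Single-agent MICs were determined first by MABA. Inoculum was 1 McFarland, with 14 days of incubation at 37 °C. The endpoint was the lowest reference-drug concentration that inhibited growth.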

[3] = system: Mycobacterium tuberculosis; test: Potentiation of isoniazid-induced antimycobacterial activity against INH-resistant Mycobacterium tuberculosis Spec.800 harboring InhA promoter mutation assessed as fold decrease in isoniazid MIC at 1/2X MIC incubated for 14 days in presence of isoniazid by MABA method; conditions: time 14 day; outline: as §2
[4] = system: Mycobacterium tuberculosis; test: Antitubercular activity against PAS/INH/EMB/RMP-resistant Mycobacterium tuberculosis Spec.210 assessed as fractional inhibitory concentration index in presence of 1/2 x MIC streptomycin incubated for 14 days by MABA method; conditions: time 14 day
Outline: (§3)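 Interaction analysis in Middlebrook 7H9 with 10% OADC. Combination MICs came from mixing the derivative (1 to 1/32 MIC) with the reference drug at 1/2 MIC, and the reverse, after 14 days at 37 °C with McFarland 1 inoculum. FICI was calculated from the combination MIC values and the MICs alone.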

[5] = system: Mycobacterium tuberculosis; test: Antitubercular activity against INH-resistant Mycobacterium tuberculosis Spec.800 assessed as ethambutol MIC incubated for 14 days in presence of ethambutol by MABA method; conditions: Mycobacterium tuberculosis, 800, 336 h; time 14 day
Outline: (§4)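 In Middlebrook 7H9 with 10% OADC, the reference drug (INH, RMP, SM or EMB) at 1 to 1/32 of its MIC alone was mixed with the test derivative fixed at 1/2 its MIC. 4 ml samples were inoculated with McFarland 1 suspension and incubated 14 days at 37 °C. MIC is the lowest drug concentration in combination that inhibited growth.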

[6] = system: Mycobacterium tuberculosis; test: Antitubercular activity against PAS/INH/EMB/RMP-resistant Mycobacterium tuberculosis Spec.210 assessed as inhibition of microbial growth incubated for 1 week by MABA method; conditions: Mycobacterium tuberculosis, 210, 168 h; time 1 weeks
Outline: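 Microplate Alamar Blue assay in Middlebrook 7H9 broth with 10% OADC. Inoculum from fresh LJ culture was adjusted to McFarland 1 and diluted 1:20. DMSO stocks were two-fold serially diluted to final 0.125–512 µg/ml, with growth and sterile controls. Plates ran 1 week at 37 °C, then Alamar blue was added for 24 h. MIC is the lowest concentration preventing the blue-to-pink change.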

[7] = system: Mycobacterium tuberculosis; test: Antitubercular activity against INH-resistant Mycobacterium tuberculosis Spec.800 assessed as rifampicin MIC incubated for 14 days in presence of rifampicin by MABA method; conditions: Mycobacterium tuberculosis, 800, 336 h; time 14 day; outline: as §4
[8] = system: Mycobacterium tuberculosis; test: Antitubercular activity against INH-resistant Mycobacterium tuberculosis Spec.800 assessed as reduction in bacterial growth incubated for 14 days in presence of 1/2 x MIC isoniazid by MABA method; conditions: Mycobacterium tuberculosis, 800, 336 h; time 14 day; outline: as §1
[9] = system: Mycobacterium tuberculosis; test: Antitubercular activity against INH-resistant Mycobacterium tuberculosis Spec.800 harboring InhA promoter mutation assessed as fractional inhibitory concentration index in presence of 1/2 x MIC streptomycin incubated for 14 days by MABA method; conditions: time 14 day; outline: as §3
[10] = system: Mycobacterium tuberculosis; test: Antitubercular activity against PAS/INH/EMB/RMP-resistant Mycobacterium tuberculosis Spec.210 assessed as fractional inhibitory concentration index in presence of 1/2 x MIC isoniazid incubated for 14 days by MABA method; conditions: time 14 day; outline: as §3
[11] = system: Mycobacterium tuberculosis; test: Potentiation of ethambutol-induced antimycobacterial activity against INH-resistant Mycobacterium tuberculosis Spec.800 harboring InhA promoter mutation assessed as fold decrease in ethambutol MIC at 1/2X MIC incubated for 14 days in presence of ethambutol by MABA method; conditions: time 14 day; outline: as §2
[12] = system: Mycobacterium tuberculosis; test: Antitubercular activity against INH-resistant Mycobacterium tuberculosis Spec.800 harboring InhA promoter mutation assessed as fractional inhibitory concentration index in presence of 1/2 x MIC rifampicin incubated for 14 days by MABA method; conditions: time 14 day; outline: as §3

COc1ccc(-n2nnnc2Nc2cccc(Br)c2)cc1
MIC [1]: 64 µg/mL | fold change (FC) [2]: <=4 | fold change (FC) [3]: <=4 | fractional inhibitory concentration index (FICI) [4]: 1.25 | MIC [5]: 1 µg/mL | MIC [6]: 2 µg/mL | MIC [7]: 0.25 µg/mL | MIC [8]: 16 µg/mL | fractional inhibitory concentration index (FICI) [9]: 0.56 | fractional inhibitory concentration index (FICI) [10]: 1.125 | fold change (FC) [11]: <=4 | fractional inhibitory concentration index (FICI) [12]: 0.75

COc1ccc(-n2nnnc2Nc2ccc(Br)cc2)cc1
MIC [1]: 128 µg/mL | fractional inhibitory concentration index (FICI) [4]: 1 | MIC [5]: 1 µg/mL | MIC [6]: 2 µg/mL | MIC [7]: 0.125 µg/mL | MIC [8]: 32 µg/mL | fractional inhibitory concentration index (FICI) [9]: 0.375 | fractional inhibitory concentration index (FICI) [10]: 0.625 | fractional inhibitory concentration index (FICI) [12]: 1.125
